Shown are actives, neighbours in structure and some others; about 4.4% of the full set was active somewhere.
EBI2 block – EBI2 (human) antagonism. AID 651636. inhibition, % at 5 µM. hit rate 0.81% among 360,000. P32249. EBI2 beta-arrestin recruitment, luminescence, 7a,25-OHC stimulated; in the data active = inhibition above about 38%;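 also: enzyme fragment complementation signal reports receptor beta-arrestin coupling in cells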
Target sequence (P32249 whole entry, looked up, the tested form may be a part): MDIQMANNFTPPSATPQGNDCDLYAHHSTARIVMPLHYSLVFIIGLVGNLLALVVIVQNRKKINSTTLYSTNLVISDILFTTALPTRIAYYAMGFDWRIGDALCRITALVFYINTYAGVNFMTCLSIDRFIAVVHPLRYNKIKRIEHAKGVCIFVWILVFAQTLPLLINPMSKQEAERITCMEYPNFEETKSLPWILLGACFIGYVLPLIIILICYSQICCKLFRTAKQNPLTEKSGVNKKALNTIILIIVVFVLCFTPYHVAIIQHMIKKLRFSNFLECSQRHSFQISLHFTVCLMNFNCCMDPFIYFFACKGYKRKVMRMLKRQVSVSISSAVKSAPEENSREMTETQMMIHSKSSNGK
GRIN3A LBD mod – NR3A (human) ligand-binding domain modulation; NR3A LBD differential scanning fluorimetry, Tm shift; 0% = protein alone, 100% = glycine-bound protein; hit rate 2.5% among 340,000; Tm shift relative to glycine control, % at 25 µM;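 active = melting temperature shift of at least 10% of the positive control shift, at one fixed dose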
SENP1 FRET inh – inhibitors of human SENP1 SUMO protease catalytic domain; Q9P0U3; recombinant SENP1 catalytic domain, CyPet-SUMO1-YPet FRET cleavage; inhibition, % at 10 µM; hit rate 0.21% among 360,000; AID 624204;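 active = inhibition at least 30% at 10 µM, raw YFP signal under a set limit, fluorescence ratio 0.5 to 1.5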
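System: Recombinant human SENP1 catalytic domain, His6-tagged | Incubation: Enzyme reaction for 50 min at room temperature, dark | Medium: Tris pH 8 with BME, BSA, NP40 and catalase | Also added: 25 nM SUMO1 FRET substrate | Compound: 10 µM single point, 0.5% DMSO | Measured by: FRET fluorescence in CFP and YFP emission channels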
MPTP block – inhibitors of mitochondrial permeability transition pore. inhibition, % at 10 µM. hit rate 1.4% among 360,000. isolated mouse mitochondria, Ca2+ swelling absorbance, 30 min. AID 602449;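 active = inhibition of 50% or more, scaled per plate between neutral and stimulator controls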
Rh123 counter – Rhodamine 123 counter-screen of mitochondrial pore hits; shares compounds with MPTP block; isolated mitochondria, membrane potential, Rhodamine 123 fluorescence; inhibition, % at 10 µM; hit rate 78% among 5,000; in the data active = inhibition above about 22%
MPTP swell DR – MPTP inhibition, dose response swelling confirmation; isolated mitochondria swelling, absorbance; shares compounds with MPTP block; hit rate 58% among 780; IC50, µM; in the data active = IC50 below about 20 µM
MPTP counter DR – counter-screen for mitochondrial permeability transition pore inhibitors, dose response | hit rate 49% among 780 | isolated mitochondria counterscreen, fluorescence read-out | shares compounds with MPTP block | IC50, µM; in the data active = IC50 below about 80 µM
Large screens that a line does not name were inactive (follow-up assays come after a bar, where shown).

COc1ccc(NC(=O)Nc2ccc3c(c2)N(C)C(=O)CS3)cc1Cl	GRIN3A LBD mod 27.1, MPTP block 92.7 | Rh123 counter 67.5
Cc1ccc(SC/C(O)=C(\C#N)c2nc3ccccc3s2)cc1	MPTP block 94 | Rh123 counter 91
Cc1ccc(C(C)NC(=O)CSc2ccc(S(=O)(=O)N3CCOCC3)cn2)cc1C (centres undefined)	none
COc1ccc(CN2CCC(C(=O)Nc3ccc(Oc4cccnc4)cc3)CC2)c(C)c1C	MPTP block 83.3 | Rh123 counter 91.1
COc1ccc(CNC(=S)Nc2cccc(Cl)c2)cc1	MPTP block 75 | Rh123 counter 100
O=C(Nc1ccccc1)Nc1ccc(Cl)c(S(=O)(=O)N2CCOCC2)c1	MPTP block 62 | Rh123 counter 86
O=C(CN1C(=O)S/C(=C\C=C\c2ccccc2)C1=O)Nc1ccccc1C(=O)O	none
NS(=O)(=O)c1ccc(NC(=S)NC2CCCCC2)cc1	none
N#C/C(=C(/O)COc1ccccc1)c1nc2ccccc2s1	MPTP block 84 | Rh123 counter 81
COc1ccc(NS(=O)(=O)c2cccc(NC(=O)CCC(=O)c3cccs3)c2)cc1	none
Cn1c(=O)[nH]c(=O)c2c1nc(N1CCCCC1)n2CC(O)COc1ccccc1 (centres undefined)	none
CCCCn1c(N)c(-c2nc3ccccc3s2)c2c([N+](=O)[O-])nn(CC)c(=O)c21	MPTP block 92.2 | Rh123 counter inactive | MPTP swell DR 19.8 | MPTP counter DR 18.4
CCN1CCN(C(=O)c2cc(COc3ccc4ncccc4c3)on2)CC1	none
CCCCCCc1cc2cc(-c3nnc(-c4ccccc4O)o3)c(=O)oc2cc1O	GRIN3A LBD mod 28.6, MPTP block 103.9 | Rh123 counter inactive
O=C(CCN1CCN(c2ccccc2F)CC1)c1ccc(Br)cc1	MPTP block 112.5 | Rh123 counter inactive | MPTP swell DR inactive | MPTP counter DR 52.8
CC(C)N1CCc2c(sc(NC(=O)c3cc(-c4cccs4)nc4ccccc34)c2C(N)=O)C1	MPTP block 83 | Rh123 counter inactive
CC(C)(CNC(=S)NCCc1ccccc1)CNC(=S)NCCc1ccccc1	GRIN3A LBD mod 14, MPTP block 80 | Rh123 counter 85
O=c1c2ccccc2on1-c1ccccc1	none (no result: GRIN3A LBD mod)
O=S(=O)(c1ccc(Cl)cc1)N1CCN(C(=S)Nc2ccc(F)c(Cl)c2)CC1	GRIN3A LBD mod 18.5, MPTP block 84.7 | Rh123 counter 88.0
Fc1ccc(C2CCNCC2COc2ccc3c(c2)OCO3)cc1 (centres undefined)	none
CCc1ccc(NC(=O)CSc2nc3[nH]ncc3c(=O)[nH]2)cc1	none
Clc1ccc(OCCN2CCN(c3ncnc4sccc34)CC2)cc1	MPTP block 100 | Rh123 counter 101
Cc1ccc(C)c(OCCC(=O)N(C)CC(=O)Nc2c(C)cccc2C)c1	none
COC(=O)c1cccc(NC(=O)Nc2ccc(Cl)cc2Cl)c1	MPTP block 84 | Rh123 counter 75
O=C(/C=C/Nc1ccc(F)c(Cl)c1)c1ccccc1	none
N#C/C(=C/c1ccc2c(c1)OCO2)C(=O)Nc1ccc(O)cc1	none
CC(=O)CCc1ccc(OCC(O)CNCCOc2ccc(C)cc2)cc1 (centres undefined)	MPTP block 74 | Rh123 counter inactive | MPTP swell DR inactive | MPTP counter DR inactive
COc1ccc(C(=O)N2CCC(C(=O)O)CC2)c2ccccc12	none
Cc1ccc(OCCN2CCN(c3ncnc4sc(C)c(C)c34)CC2)cc1	MPTP block 97 | Rh123 counter 90
O=C(Oc1ccc(/C=N/NC(=O)c2ccccn2)cc1)c1ccc(Br)cc1	none
CS(=O)(=O)N1CCc2cc(C(=O)N3CCN(c4ccccc4F)CC3)ccc21	none
CCOC(=O)c1ccc(NC(=O)Nc2ccc3c4c(cccc24)C(=O)N3CC)cc1	GRIN3A LBD mod 17.1, MPTP block 94.9 | Rh123 counter 32.8
Cc1ccc(C(=O)Nc2ccc(Nc3ccccc3)cc2)cc1C	none
COc1cccc2c(=O)cc(C)n(CC(=O)Nc3ccc(Br)cc3)c12	MPTP block 69.9 | Rh123 counter 33.5
CCCCOc1ccc(-c2[nH]ncc2C=O)cc1	none
